Among the data in ChEMBL document CHEMBL4477185, “Anacardic Acids from Knema hookeriana as Modulators of Bcl-xL/Bak and Mcl-1/Bid Interactions” (J Nat Prod, 2016) are Ki and Activity values, retold here.

The target in assay [1] is Induced myeloid leukemia cell differentiation protein Mcl-1/BH3-interacting domain death agonist (Homo sapiens, UniProt Q07820). Kind of assay: Inhibition of His-tagged Mcl-1/5-carboxyfluorescein-Bid (unknown origin) after 1 hr by fluorescence polarization assay. The assay is classed as protein assay. An outline of the steps: (§1)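 Fluorescence polarization competition: a small molecule competes with a fluorescent-tagged BH3 peptide (Bak for Bcl-xL, Bid for Mcl-1) for binding to the anti-apoptotic protein. Run in triplicate.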

Another assay has as its target Bcl-xL/BAK (Homo sapiens, UniProt Q07817). Kind of assay: Inhibition of His-tagged Bcl-xL/5-carboxyfluorescein-Bak (unknown origin) after 1 hr by fluorescence polarization assay. The assay is classed as protein assay. An outline of the steps:
as §1
In general terms: In fluorescence polarisation assays a small probe gives low polarisation when free and higher when bound to something large.

For another assay, the system named is HCT-116. Kind of assay: Cytotoxicity against human HCT116 cells assessed as decrease in cell viability after 72 hrs by resazurin dye based fluorescence assay. The assay is classed as functional. On the technique in general: Resazurin is reduced to fluorescent resorufin, in cell work by metabolically active cells.
Assay [2] concerns the target T1, BH3-interacting domain death agonist (Homo sapiens) (UniProt P55957).
T1 sequence (whole entry): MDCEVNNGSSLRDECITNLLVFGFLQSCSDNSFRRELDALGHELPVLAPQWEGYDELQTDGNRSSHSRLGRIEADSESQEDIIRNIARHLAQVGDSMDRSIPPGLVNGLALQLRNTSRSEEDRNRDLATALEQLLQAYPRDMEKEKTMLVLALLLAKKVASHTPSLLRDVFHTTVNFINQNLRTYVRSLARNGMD
Kind of assay: Binding affinity to Bid (unknown origin) at 2 equivalent assessed as interaction at Asp16/Ser17/Met18/Asp19 and Arg20 residues by 2D 1H-1H TOCSY analysis.

For assay [3], the target named is T1, BH3-interacting domain death agonist (Homo sapiens). Nature of the assay: Binding affinity to Bid (unknown origin) assessed as micelles formation at 0.25 to 5 equivalent by 1H NMR spectra analysis.
Assay [4] has the same target. Nature of the assay: Binding affinity to Bid (unknown origin) assessed as induction of chemical shift perturbations by NMR titration method.
For assay [5], the target named is Induced myeloid leukemia cell differentiation protein Mcl-1 (Homo sapiens) (UniProt Q07820). Kind of assay: Binding affinity to Mcl-1 (unknown origin) assessed as effect on protein HN resonances at 1.5 equivalent by HSQC 1H-15N NMR spectroscopy.
In assay [6] the target is Bcl-2-like protein 1 (Homo sapiens) (UniProt Q07817). Nature of the assay: Binding affinity to Bcl-XL (unknown origin) assessed as effect on protein HN resonances at 1.5 equivalent by HSQC 1H-15N NMR spectroscopy. Summed up: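 Ligand titration into Bcl-xL, followed by 1H-15N HSQC spectra recorded on an 800 MHz spectrometer with a 5 mm z-gradient TCI cryoprobe.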

pKi: −log10 of the molar value. The source made the active and inactive calls. The rule behind the calls is not given here. Some results are limits rather than exact numbers.

Chain of Bcl-xL/BAK (Q07817 whole entry): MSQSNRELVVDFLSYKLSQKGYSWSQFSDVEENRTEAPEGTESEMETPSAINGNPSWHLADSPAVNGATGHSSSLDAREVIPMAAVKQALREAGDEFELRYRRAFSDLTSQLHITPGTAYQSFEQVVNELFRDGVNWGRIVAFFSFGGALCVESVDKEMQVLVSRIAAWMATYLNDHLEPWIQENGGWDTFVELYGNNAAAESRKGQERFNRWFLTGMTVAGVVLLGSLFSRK
Chain of Bcl-xL/BAK (Q16611 whole entry, further chain): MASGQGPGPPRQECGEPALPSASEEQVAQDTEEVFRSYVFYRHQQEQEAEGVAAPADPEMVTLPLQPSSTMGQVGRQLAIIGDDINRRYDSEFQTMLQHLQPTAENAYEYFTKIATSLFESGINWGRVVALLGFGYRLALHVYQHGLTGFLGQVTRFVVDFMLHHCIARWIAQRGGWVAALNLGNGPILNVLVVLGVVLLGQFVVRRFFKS
Chain of Induced myeloid leukemia cell differentiation protein Mcl-1/BH3-interacting domain death agonist (Q07820 whole entry, one chain of several, the tested form may be a part): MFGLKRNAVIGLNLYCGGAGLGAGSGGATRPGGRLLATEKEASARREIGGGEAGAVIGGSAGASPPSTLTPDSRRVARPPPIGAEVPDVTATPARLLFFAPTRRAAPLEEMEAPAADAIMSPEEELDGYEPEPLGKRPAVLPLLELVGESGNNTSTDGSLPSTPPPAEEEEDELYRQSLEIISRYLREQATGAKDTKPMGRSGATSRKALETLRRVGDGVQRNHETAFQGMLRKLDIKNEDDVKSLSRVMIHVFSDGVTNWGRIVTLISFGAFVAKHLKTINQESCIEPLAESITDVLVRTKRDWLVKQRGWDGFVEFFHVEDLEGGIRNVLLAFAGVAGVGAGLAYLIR
Chain of Bcl-2-like protein 1 (Homo sapiens) (Q07817 whole entry): as the sequence (Q07817 whole entry) above
Chain of Induced myeloid leukemia cell differentiation protein Mcl-1 (Homo sapiens) (Q07820 whole entry): as the sequence (Q07820 whole entry, one chain of several, the tested form may be a part) above

What is called pKi is −log10 of the Ki, conventionally taken in molar units. On to `CCCC/C=C\CCCCCc1cc(O)cc(O)c1C(C)=O`, for which the pKi in assay [1] is under 4.48; at Bcl-xL/BAK it was under 4.64.

With `O=C(O)c1c(O)cccc1CCCCCCCCc1ccccc1`, in the assay on HCT-116, the result was inactive. Besides, the pKi was 5.43 in assay [1] and 4.79 at Bcl-xL/BAK.

The compound `CC(C)=CCC[C@@H](C)[C@H]1C=C[C@@]2(C(=O)O)[C@H](CC(C)=C[C@@H]2/C=C(\C)C2CCC(C(=O)O)CC2)C1` (some centres undefined) [MEIOGYNIN A] gave a pKi on Bcl-xL/BAK of 5.59.

Regarding `CCCCCCCCCc1cccc(O)c1C(=O)O`, in the assay on HCT-116, the outcome was inactive. The negative logarithm of the Ki (pKi) in assay [1] is 4.75; on Bcl-xL/BAK, under 4.64.

For the compound `CCCC/C=C\CCCCCc1cccc(O)c1C(=O)O`, in the assay with HCT-116, the outcome was inactive. The negative logarithm of the Ki (pKi) in assay [1] is 5.24; at Bcl-xL/BAK, 5.49.

As to `CCCCCCCCCCCCCc1cccc(O)c1`, the pKi was under 4.48 in assay [1] and under 4.64 on Bcl-xL/BAK.

Turning to `CCCC/C=C\CCCCCCCc1cccc(O)c1`, the pKi is under 4.48 in assay [1] and under 4.64 at Bcl-xL/BAK.

As to `CCCCCCCCCCCCCc1cccc(O)c1C(=O)O` [GINKGOLIC ACID 13:0], the outcome in assay [2] and in assay [4] was Active. For the same compound, the Activity entry in assay [3] is “Dose-dependent effect”. Also, the outcome (with HCT-116; in assay [5]; in assay [6]) was inactive. The pKi (in assay [1]; at Bcl-xL/BAK) was 6.70 throughout.

`CCCCCCCCCCCc1cccc(O)c1C(=O)O`: the result in the assay with HCT-116 was inactive. Besides, the pKi in assay [1] was 6.15; on Bcl-xL/BAK, 5.92.

`CCCC/C=C\CCCCCCCc1cccc(O)c1C(=O)O`: in the assay with HCT-116, the outcome was inactive. The results for the pKi (in assay [1]; on Bcl-xL/BAK) were 6.70 and 6.52, respectively.

Consider `CCCCCCCCCCCc1cc(O)cc(O)c1C(C)=O`, for which the values for the pKi (in assay [1]; at Bcl-xL/BAK) were under 4.48 and under 4.64, respectively.

`CCCC/C=C\CCCCCCCc1cc(O)cc(O)c1C(C)=O`: the pKi was under 4.48 in assay [1] and under 4.64 at Bcl-xL/BAK.
